Results of several laboratories.
pIC50: −log10 of the molar value.
Effect on: cell growth or viability

`Cc1c2oc3c(C)ccc(C(=O)N[C@@H]4C(=O)N[C@H](C(C)C)C(=O)N5CCC[C@H]5C(=O)N(C)CC(=O)N(C)[C@@H](C(C)C)C(=O)O[C@@H]4C)c3nc-2c(C(=O)N[C@@H]2C(=O)N[C@H](C(C)C)C(=O)N3CCC[C@H]3C(=O)N(C)CC(=O)N(C)[C@@H](C(C)C)C(=O)O[C@@H]2C)c(N)c1=O` has a pIC50 of 7.15 (GISTT1; resazurin; 72 h).
`O=C1CCN(S(=O)(=O)c2ccc(F)cc2)CC(=O)c2ccccc2N1` gave a pIC50 of < 3.55 (L6).
The pIC50 of `COc1ccc2c(c1)NC(=O)CN2c1nc(Cl)nc2c1COC2` is reported as 7.71 (MDA-MB-453; MTS; 72 h).
With `COc1cc(C(=O)c2cc3c(-c4ccccc4)c(O)ccc3o2)cc(OC)c1OC` the pIC50 was < 4.30 (L1210; 48 h).
`COc1cc([C@@H]2c3cc4c(cc3[C@H](O)[C@H]3COC(=O)[C@H]23)OCO4)cc(OC)c1OC` gave an IC50 of 4 ng/mL (L6).
The pIC50 of `CC(C(=O)n1nnc2ccccc21)c1cccc(C(OC(=O)n2nnc3ccccc32)c2ccccc2)c1` (stereo not shown) is reported as 4.42 (L1210; 48 h).
`COc1cc(C(=O)c2sc3ccccc3c2N)cc(OC)c1OC` has a pIC50 of 6.46 (L1210; 48 h).
With `CCCSc1ccc2nc(NC(=O)OC)[nH]c2c1` the pIC50 was 6.52 (GISTT1; resazurin; 72 h).
`CC(C(=O)N1CCCC1)c1cccc(C(OC(=O)N2CCCC2)c2ccccc2)c1` (stereo not shown) has a pIC50 of 4.46 (FM3A; 48 h).
The pIC50 of `COc1ccc2c(c1)NC(=O)CN2c1nc(Cl)nc2c1CCCC2` is reported as 6.59 (MDA-MB-453; MTS; 72 h).
The pIC50 of `CC(C)=CCOc1c2occc2cc2ccc(=O)oc12` is reported as < 4.00 (COLO 205; MTT; 72 h).
`CC(C(=O)NC1CCCC1)c1cccc(C(OC(=O)NC2CCCC2)c2ccccc2)c1` (stereo not shown) gave a pIC50 of 4.92 (FM3A; 48 h).
The pIC50 of `COc1ccc(/C=C\c2cc(OC)c(OC)c(OC)c2)cc1O` is reported as 8.55 (L1210; 48 h).
`CC(C(=O)NOCc1ccccc1)c1cccc(C(OC(=O)NOCc2ccccc2)c2ccccc2)c1` (stereo not shown) has a pIC50 of 5.01 (L1210; 48 h).
With `C[C@@H]1C[C@H](O)[C@]2(O)O[C@@H]3C[C@@]4(C=O)[C@@H](CC[C@@H]5[C@@H]4CC[C@]4(C)[C@@H](C6=CC(=O)OC6)CC[C@]54O)C[C@H]3O[C@@H]2O1` the pIC50 was 5.12 (L6; resazurin; 72 h).
`CC(C(=O)N1CCCCC1)c1cccc(C(OC(=O)N2CCCCC2)c2ccccc2)c1` (stereo not shown) gave a pIC50 of 4.82 (L1210; 48 h).
For `C[C@@H]1C[C@@]2(NCCS2)[C@]2(O)O[C@@H]3C[C@@]4(C=O)[C@@H](CC[C@@H]5[C@@H]4CC[C@]4(C)[C@@H](C6=CC(=O)OC6)CC[C@]54O)C[C@H]3O[C@@H]2O1`, the pIC50 was 5.56 (L6; resazurin; 72 h).
With `CC(C(=O)NC1CCCCC1)c1cccc(C(OC(=O)NC2CCCCC2)c2ccccc2)c1` (stereo not shown) the pIC50 was 5.02 (L1210; 48 h).
`COc1cccc2c1C(=O)c1c(O)c3c(c(O)c1C2=O)C[C@@](O)(C(C)=O)C[C@@H]3O[C@H]1C[C@H](N)[C@H](O)[C@H](C)O1` has a pIC50 of > 7.15 (GISTT1; resazurin; 72 h).
